Shown are actives, neighbours in structure and some others; about 3.5% of the full set was active somewhere.
RGS4 block – RGS4 inhibitors, primary screen, cell-based, HEK293 M3R inducible RGS4, calcium flux | Regulator of G-protein signaling 4 (Homo sapiens), P49798 | Fluo-4 calcium flux; stronger effect = higher value; triggered by carbachol at its EC20 | B-score at 10 µM | 310,000 compounds, 0.45% hits | AID 463165, 2010;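 active = B-score, a plate-corrected calcium signal, over three deviations above library mean, with baseline fluorescence within five deviations of library mean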;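 note: RGS4 expression induced by doxycycline in cells with stable M3 receptor; B-score is computed from the integrated fluorescence ratio over baseline after carbachol; higher B-score means a larger calcium signal and so more RGS4 inhibition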
Target sequence (P49798 whole entry, looked up): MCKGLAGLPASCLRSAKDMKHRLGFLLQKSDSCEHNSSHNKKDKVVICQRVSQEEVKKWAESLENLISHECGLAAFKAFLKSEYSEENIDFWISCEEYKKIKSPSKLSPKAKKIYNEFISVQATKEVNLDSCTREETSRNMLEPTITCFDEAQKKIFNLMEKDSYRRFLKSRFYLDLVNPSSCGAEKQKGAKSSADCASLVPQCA
MrgX1 antag – antagonists of human MrgX1 receptor, primary screen, HEK293 cells, Fluo-4 calcium flux. BAM8-22 antagonism; stronger effect = lower value. B-score at 10 µM. 310,000 compounds, 1.3% hits. AID 588676, 2011;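 active = calcium-response B-score plate-corrected more than 3 library SD below zero, starting fluorescence within 5 deviations, no agonist response on first addition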;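 note: peak minus trough fluorescence over baseline after final BAM8-22 challenge near maximal dose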
Target sequence (Q96LB2 whole entry, looked up): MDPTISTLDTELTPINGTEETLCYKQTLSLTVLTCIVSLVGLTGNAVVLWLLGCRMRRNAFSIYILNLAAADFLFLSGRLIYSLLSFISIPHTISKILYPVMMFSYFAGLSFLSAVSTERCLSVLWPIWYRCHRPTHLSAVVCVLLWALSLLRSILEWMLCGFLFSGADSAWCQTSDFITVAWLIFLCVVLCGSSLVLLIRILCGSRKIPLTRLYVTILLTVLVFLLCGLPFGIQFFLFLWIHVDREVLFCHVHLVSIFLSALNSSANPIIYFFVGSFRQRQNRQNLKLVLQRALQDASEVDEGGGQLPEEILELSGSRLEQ
MrgX1 allo act – positive allosteric modulators of MrgX1, primary screen, HEK293 cells, Fluo-4 calcium flux; Mas-related G-protein coupled receptor member X1 (Homo sapiens), Q96LB2; FDSS; stronger effect = higher value; B-score at 10 µM; 310,000 compounds, 0.63% hits; AID 588675, 2011;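 active = plate-corrected calcium response at least 3 library SD above typical, normal starting fluorescence, not activating the receptor alone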;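 note: compound read alongside a low EC10 to EC30 dose of BAM8-22 agonist; peak minus trough fluorescence over baseline measured at the second addition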
MrgX1 agonist – agonists of human MrgX1 receptor, primary screen, HEK293 cells, Fluo-4 calcium flux | Fluo-4 calcium fluorescence, agonist mode; stronger effect = higher value | B-score at 10 µM | 310,000 compounds, 0.44% hits;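 active = calcium response B-score plate-corrected fluorescence ratio at least 3 library SD, with starting fluorescence B-score inside 5 SD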
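System – MrgX1-expressing HEK293 cells · Incubation – cells plated overnight, dye loaded 0.5 h 37 °C, 0.5 h room temperature · Technique – kinetic Fluo-4 NW fluorescence of intracellular calcium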
RGS4 act – RGS4 potentiators or activators, primary screen, cell-based, HEK293 M3R inducible RGS4, calcium flux; carbachol calcium flux Fluo4; stronger effect = lower value; B-score at 10 µM; 310,000 compounds, 0.92% hits;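 active = B-score of the integrated calcium signal more than 4 SD below the library mean, with starting fluorescence not abnormally high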;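 note: negative B-score means reduced calcium response which marks RGS4 activation or potentiation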
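Also added: carbachol at ECmax as muscarinic agonist stimulus; Assay system: HEK293 cells with stable M3R and inducible RGS4; Timing: overnight RGS4 induction, 30 min dye load 37 °C, 20 min compound RT; Measured by: Fluo4-AM (2 µM) calcium-flux fluorescence, kinetic read.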
RGS4 act valid – reduced carbachol calcium response, RGS4-induced M3R cells, confirmation, RGS4 activator project, cell-based, HEK293 M3R/RGS4 inducible, calcium flux, duplicate; AID 602282, 2012; inhibition, % at 10 µM; shares compounds with RGS4 act; 1,100 compounds, 89% hits; carbachol calcium flux Fluo4;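 active = inhibition above 3 SD of the buffer control wells, cut at about 41% in these data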;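 note: signal is the integrated peak-minus-minimum Fluo4 fluorescence over baseline ratio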
M3R Ca counter – counter-screen for RGS4 activators: effect in non-induced cells; shares compounds with RGS4 act; HEK293 M3R non-induced RGS4, Fluo4 calcium flux; after carbachol challenge at its EC90; inhibition, % at 10 µM; 1,100 compounds, 82% hits; AID 602283;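 active = inhibition exceeding 3 SD of buffer-only control wells, cut at about 26% in these data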;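 note: percent drop in integrated peak-minus-baseline over baseline Fluo4 ratio after carbachol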
MrgX1 ag confirm – MrgX1 receptor agonists, duplicate retest, confirmation, HEK293 cells, Fluo-4 calcium flux. 600 compounds, 78% hits. activation, % at 10 µM. shares compounds with MrgX1 agonist. AID 602412, 2012. Fluo-4 calcium fluorescence, FDSS;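 active = calcium signal rise, corrected for plate position, at least 3 library SD high, with starting brightness within 5 such deviations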; note: reference of the scale not given here
HEK293 Ca flux – nonspecific calcium signal in parental HEK293, confirmation, counter-screen for MrgX1 antagonist project, parental HEK293 cells, Fluo-4 calcium flux | shares compounds with MrgX1 antag | Fluo-4 calcium fluorescence, FDSS | fluorescence ratio F(max-min)/F0 at 10 µM | 4,000 compounds, 2% hits | AID 624111, 2012;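 active = duplicate-averaged calcium fluorescence ratio at least three times the standard deviation of buffer wells, a nonspecific response in parental cells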
HEK293 Ca counter – calcium response in parental HEK293 cells, primary screen, counter-screen for MrgX1 allosteric activator project, cell-based, Fluo-4 calcium flux, duplicate | Fluo-4 fluorescence ratio; stronger effect = higher value | shares compounds with MrgX1 antag | AID 624114, 2012 | 4,000 compounds, 0.4% hits | fluorescence ratio F(max-min)/F0 at 10 µM;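 active = calcium fluorescence ratio, averaged over duplicates, at least 3 SD of the buffer-well ratio, meaning a nonspecific response in receptor-free cells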;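 note: untransfected parental HEK293 lacking MrgX1 used as counterscreen for MrgX1 allosteric activators; fluorescence change taken during the second addition on a kinetic imager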
HEK293 Ca cntr2 – calcium response in parental HEK293 cells, primary screen, counter-screen for MrgX1 agonist project, cell-based, Fluo-4 calcium flux, duplicate, agonist mode; shares compounds with MrgX1 antag; Fluo-4 calcium fluorescence (FDSS); stronger effect = higher value; fluorescence ratio F(max-min)/F0 at 10 µM; 4,000 compounds, 8.7% hits; AID 624115, 2012;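 active = calcium fluorescence ratio at least three times the spread of buffer wells, meaning a non-specific response in parental cells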
A number is an active result; 0 = inactive; - = no result given.

SMILES	RGS4 block	MrgX1 antag	MrgX1 allo act	MrgX1 agonist	RGS4 act	RGS4 act valid	M3R Ca counter	others
CN(CCc1ccccc1)Cc1c[nH]c2ccccc12	0	0	0	0	0	-	-
Cc1cc(Cl)ccc1C(=O)C1CCCN(C2CCSCC2)C1 (stereo unspecified)	0	0	0	0	-10	90	69
O=C(c1ccc(Cl)cc1)C1CCCN(Cc2ccc3c(c2)OCCO3)C1 (stereo unspecified)	0	0	0	0	-8.7	91	41
O=C(c1ccc2c(c1)OCO2)C1CCCN(Cc2c(F)cccc2Cl)C1 (stereo unspecified)	0	0	0	0	-8.6	92	81
OC(c1ccccc1)(c1ccc(Cl)cc1)C1CN2CCC1CC2 (stereo unspecified)	0	0	0	0	-9.1	78	57
CN1CCN(CCC(C#N)(c2ccccc2)c2ccccc2)CC1	0	0	0	0	-7.7	94	92
O=C(c1cccc(Cl)c1)C1CCCN(Cc2cccc3cnccc23)C1 (stereo unspecified)	0	0	0	0	-7.6	52	84
Cc1nn(Cc2c(Cl)cccc2Cl)c(Cl)c1C(=O)O	0	0	0	0	0	-	-
C[C@H](N)CN1CCc2ccc(Br)cc21	0	0	0	0	0	-	-
Cc1ccc(-c2nc3ccccc3c(=O)n2-c2cccc(C)n2)cc1	0	0	0	0	-10	48	84
COc1cccc2cc(-c3cc(=O)oc4ccc(OC(=O)N(C)C)cc34)oc12	0	0	0	0	0	-	-
CCOC(=O)C1(CCc2ccccc2)CCN(Cc2cccc3cnccc23)CC1	0	0	0	0	-11	89	59
O=C1CCCN1CC#CCN1CCCC1	0	0	0	52	0	-	-	MrgX1 ag confirm=226%;HEK293 Ca flux=0;HEK293 Ca counter=0;HEK293 Ca cntr2=49
CN1CCN(Cc2ccc3ccccc3c2)CC1	0	0	0	0	0	-	-
CN(CC1COc2ccccc2O1)c1nc(-c2cccnc2)nc2ccccc12 (stereo unspecified)	0	0	0	0	-10	90	93
CN1CCC(O)(c2ccc(Cl)cc2)C(C(=O)c2ccc(Cl)cc2)C1 (stereo unspecified)	0	0	0	0	-9.6	94	66
c1ccc(P(c2ccccn2)c2ccccn2)cc1	0	0	0	0	0	-	-
Clc1ccc(C[n+]2c(-c3ccccc3)cc(-c3ccccc3)cc2-c2ccccc2)cc1	0	-6.86	0	0	-8.1	-	-
CCOc1cc2c(cc1OCC)-n1cccc1C(c1cccc(OCC)c1O)NC2 (stereo unspecified)	0	0	0	0	0	-	-
CC1(C)CC(=O)C(C2(O)C(=O)NC(=O)NC2=O)=C(O)C1	0	0	0	0	0	-	-
CCOc1cccc(CNCCc2c(C)[nH]c3ccc(OC(F)(F)F)cc23)c1O	0	-5.3	0	0	-8.9	90	90
Fc1ccc(C(OCCN2CCCC2)c2ccc(F)cc2)cc1	0	0	0	0	-9.3	88	37
CCCCn1c(=O)c(C(=O)Nc2ncccc2C)c(O)c2ccccc21	0	0	0	35	-9.5	66	41	MrgX1 ag confirm=0;HEK293 Ca flux=0;HEK293 Ca counter=0;HEK293 Ca cntr2=0
CC1CN=C(Nc2cccc3ccccc23)S1 (stereo unspecified)	0	0	0	0	-8.5	0	0
CC(=NCCCn1ccnc1)c1c(O)n(C2CCCCC2)c(=O)[nH]c1=O	0	0	0	0	0	-	-
SMILES	RGS4 block	MrgX1 antag	MrgX1 allo act	MrgX1 agonist	RGS4 act	RGS4 act valid	M3R Ca counter	others
O=C(COc1ccc(Cl)cc1)N1CCN(C2CCCC2)CC1	0	0	0	0	0	-	-
NC1=Nc2ccccc2Oc2ccccc21	0	0	0	55	0	-	-	MrgX1 ag confirm=226%;HEK293 Ca flux=0;HEK293 Ca counter=0;HEK293 Ca cntr2=0
CC(=O)N1CCC(N2CCCC(C(=O)c3cccc(Cl)c3)C2)CC1 (stereo unspecified)	0	0	0	0	-10	80	84
CCC1C(C#N)=C(N)Oc2c1c(=O)oc1ccccc21 (stereo unspecified)	0	0	0	0	0	-	-
CCOP(=O)(OCC)C(O)c1ccc(N(C)C)cc1 (stereo unspecified)	0	0	0	0	0	-	-
CN1C(=O)N(C)C(=O)C2(Cc3cc([N+](=O)[O-])ccc3N(C)C2)C1=O	0	0	0	0	0	-	-
O=c1cc(C(F)(F)F)c2cc3c4c(c2o1)CCCN4CCC3	0	0	0	0	-9.1	98	94
NC(Cc1ccccc1)Cc1ccccc1	0	0	0	0	0	-	-
O=C(Cc1ccccc1)N1CCN(Cc2cccnc2)CC1	0	0	0	0	0	-	-
Fc1cccc(CCNCc2ccccn2)c1	0	0	0	0	0	-	-
NC(N)=Nc1ccc2[nH]c3c(c2c1)C[C@@]1(O)[C@H]2Cc4ccc(O)c5c4[C@@]1(CCN2CC1CC1)[C@H]3O5	-	0	0	0	-	-	-
COc1cccc(C(=O)C2CCCN(C3CCOCC3)C2)c1 (stereo unspecified)	0	0	0	0	0	-	-
